# Compound activity (PubChem)
# Most compounds without a hit are left out; they make up all but 3.9% or so of the library.
# tim10-1 inh: tim10-1 yeast growth inhibition. S. cerevisiae tim10-1 ts strain growth, BacTiter-Glo, 24 h. inhibition, % at 20 µM. 2.2% of 330,000 active;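 active = inhibition of at least 40%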;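 also: mutant grown at 25 °C; 0% = DMSO wells with yeast and 100% = wells holding no yeast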
# TIM10 inh: inhibits growth of TIM10 yeast strain; S. cerevisiae TIM10 strain growth, BacTiter-Glo luminescence, 24 h; inhibition, % at 10 µM; 1.4% of 330,000 active; AID 463195;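 active = inhibition of 40% or more at the single tested concentration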;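 also: wild-type TIM10 isogenic control strain grown at permissive 25 °C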
# tim23-1 inh: inhibits growth of tim23-1 mutant yeast; S. cerevisiae tim23-1 growth, BacTiter-Glo luminescence, 24 h; inhibition, % at 20 µM; 1.3% of 330,000 active; AID 463212;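 active = growth inhibition of the mutant yeast at or above 50%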;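 also: temperature-sensitive mutant grown at 25 °C; plate controls were DMSO-treated mutant yeast for no effect and medium wells lacking yeast for full effect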
# UPR XBP1 act: activators of adaptive arm of unfolded protein response (XBP1); CHO-XBP1 luciferase reporter, IRE1-XBP1 UPR activation, luminescence; percent of tunicamycin response, DMSO as zero; activation, % at 20 µM; 0.33% of 330,000 active; AID 463104;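 active = versus positive control, 20 µM dose yields 30% or more activation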;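 also: 100% = tunicamycin at 10 µg/mL and 0% = DMSO only wells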
#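 assay system = CHO-XBP1 luciferase reporter cells | amount = 1000 cells/well | buffer or medium = F12 plus 10% FBS | compound dosing = single point, 20 µM final compound, 1% DMSO | incubation = 16-18 h cell attachment at 37 °C, then 6 h compound exposure | detection = Steady-Glo luminescence read | controls = tunicamycin 10 µg/mL and vehicle-only wells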
# CHOP UPR activ: activators of apoptotic arm of unfolded protein response (CHOP); CHO-CHOP luciferase reporter, UPR activation, luminescence; percent of tunicamycin response over DMSO baseline; activation, % at 10 µM; 0.34% of 330,000 active;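 active = at 10 µM dose, activation of 40% or more, normalized to positive control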;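 also: 100% = tunicamycin at 10 µg/mL and 0% = DMSO alone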
#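 Assay system: CHO-CHOP cells, stable luciferase reporter of PERK-eIF2a-CHOP signalling / Buffer or medium: F12 plus 10% serum / Compound dosing: one dose, 10 µM in 0.5% DMSO / Times: 6 h compound treatment, 37 °C / Technique: luciferase luminescence / Read-out: % reporter activation, DMSO baseline versus tunicamycin full activation / Benchmarks: tunicamycin and DMSO controls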
# tim23-1 confirm: tim23-1 yeast growth inhibition, confirmed; 83% of 4,400 active; shares compounds with tim23-1 inh; inhibition, % at 20 µM; S. cerevisiae tim23-1 growth, BacTiter-Glo luminescence, 24 h;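 active = inhibition above about 39% in either of two replicate wells at 20 µM, limit read from the data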;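 also: temperature-sensitive tim23-1 mutant grown at 25 °C; 0% = DMSO wells with yeast and 100% = medium wells without yeast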
# Numbers without * were called inactive; x = not tested or not shown.
SMILES,tim10-1 inh,TIM10 inh,tim23-1 inh,UPR XBP1 act,CHOP UPR activ,tim23-1 confirm
O=C(N/C(=C\c1ccco1)C(=O)N1CCCC1)c1cccs1,8.9,10.5,51.6*,-0.9,-0.4,3.1
Cc1ccc(SCC(=O)OC(C)C(=O)NCc2ccccc2)cc1C (centres undefined),4.8,7.1,10.2,-4.3,0.9,x
COc1cccc(OC)c1C(=O)N1CCN(C(=O)c2ccc(-c3ccccc3)cc2)CC1,-0.4,8.4,-2.1,-0.4,1.4,x
Oc1cccc(/C=N/Nc2cccc3cccnc23)c1,9.6,15.0,53.0*,-1.7,1.6,63.3*
COc1cc(N=Nc2ccccc2C(=O)O)ccc1O,19.0,17.9,16.4,0.9,0.4,x
Cc1nc(Nc2ccc(O)cc2)c2c3c(sc2n1)CCCC3,16.9,22.2,51.8*,1.1,-0.1,45.4*
COc1ccc(CC(C)Nc2cccc(SC)c2)cc1 (centres undefined),10.7,8.7,23.4,-3.4,0.4,x
C/C(=N\NS(=O)(=O)c1c(C)cc(C)cc1C)c1ccncc1,-14.3,-4.7,5.9,-1.4,-1.1,x
Cc1ccccc1C(=O)NC1CCN(CC(=O)N2CCCCC2C)CC1 (centres undefined),-18.4,-0.5,4.2,-4.9,1.3,x
COc1ccc(Oc2c(-c3ccc(O)cc3O)n[nH]c2C)cc1,20.4,5.6,3.5,1.0,-1.3,x
COCCNc1c2c(nc3c(-c4ccccc4)c(C)nn13)CCCC2,32.4,22.9,50.4*,-0.3,-2.7,37.5
CC(C(Sc1ccccc1N)c1ccccc1)[N+](=O)[O-] (centres undefined),28.7,26.5,58.4*,-2.5,29.4,57.3*
CCCCCCSc1ccc([C@H]2N[C@@](CC(C)C)(C(=O)OC)[C@H]3C(=O)N(C)C(=O)[C@@H]23)cc1OC,24.8,25.7,29.0,-0.6,2.5,x
CCCCN(Cc1ccccc1)S(=O)(=O)c1cc(Br)cc2c1N(C(C)=O)C(C)C2 (centres undefined),23.4,33.3,55.9*,-2.1,0.2,53.0*
O=C(CSc1ncn[nH]1)N/N=C/c1ccc(C(F)(F)F)cc1,5.4,-0.2,13.1,0.3,-1.2,x
CC(C)c1ccc(N(CC(=O)NCc2ccco2)C(=O)CCC(=O)Nc2ccccn2)cc1,-0.1,4.9,0.7,1.1,-0.6,x
COc1ccc(-n2ccnc2)cc1,1.3,0.0,-8.4,2.5,0.2,x
CC(=O)N1CCOc2ccc(S(=O)(=O)NCC3CCC(C(=O)Nc4ccc(C)cn4)CC3)cc21 (centres undefined),-6.7,-4.8,3.5,-5.2,-0.2,x
O=C(/C=C/c1ccc2c(c1)OCO2)c1ccccn1,32.0,21.8,56.0*,-2.3,4.3,43.5*
CC(C)Cn1c(-c2ccco2)nc2c(c(=O)c3ccccc3n2C)c1=O,34.4,25.2,50.1*,2.5,-1.6,34.9
Cc1ccc(N=Cc2cc(Cl)cc(Cl)c2O)nc1,8.5,10.4,66.0*,-0.7,0.3,75.9*
COc1ccccc1N(C)S(=O)(=O)c1ccc(C(=O)N(C)Cc2ccc(Cl)s2)cc1,-0.7,-0.5,27.1,-1.0,-0.2,x
CN1CCN(C(=O)CSc2nc(-c3ccco3)cc(C(F)(F)F)n2)CC1,2.8,13.5,-12.0,0.3,-0.1,x
CCc1ccc(C(=O)CN2C(=O)NC3(CCCCCC3)C2=O)cc1,13.0,3.4,50.6*,2.6,6.2,32.4
COc1cccc2c1C(=O)C=C(C)C2=O,27.4,30.0,50.0*,-0.8,0.2,46.8*
SMILES,tim10-1 inh,TIM10 inh,tim23-1 inh,UPR XBP1 act,CHOP UPR activ,tim23-1 confirm
CN1C(=O)C(C)(C)c2cc(S(=O)(=O)NCC3CCC(C(=O)NCc4ccccc4)CC3)ccc21 (centres undefined),3.4,4.5,4.6,-3.5,1.6,x
c1ccc(-c2cc3ccccc3cn2)cc1,-9.3,8.4,50.6*,3.9,4.4,75.4*
COc1ccc(/C=N/NC(=O)c2nc(-c3ccccc3)n(-c3ccccc3)n2)c(O)c1,8.5,-5.3,-5.7,-1.2,-1.7,x
CCCCNC(=O)C(C1CCCCC1)N(CCN(C)C)C(=O)CCCN1C(=O)NC(c2ccc(-c3ccccc3)cc2)C(C(=O)OCc2ccccc2)=C1C (centres undefined),29.1,5.0,50.8*,40.7*,29.8,31.2
N#Cc1nc(COc2ccccc2)oc1N1CCCC1,2.9,-21.8,7.9,1.8,1.7,x
COc1ccc(OC)c2sc(N3CCc4ccccc4C3)nc12,37.2,24.9,33.5,1.2,2.1,x
O=C(O)c1ccccc1Nc1cc(Cl)c2nonc2c1[N+](=O)[O-],2.4,-9.0,12.4,-0.3,1.3,x
CC(C)Nc1nc(Cl)nc(NC2CCCCC2)n1,15.2,13.5,25.0,-1.3,1.0,x
CC(C)[C@]1(c2ccc(Cl)cc2)ON(c2ccccc2C(F)(F)F)C1=O,-49.4,8.8,15.6,-1.0,3.3,x
Cc1ccc(SC(CC(=O)c2ccc(F)cc2)C(=O)O)cc1 (centres undefined),12.7,8.2,19.6,-3.3,-1.3,x
Fc1ccc(/C=N/n2c(C3CCCCC3)n[nH]c2=S)cc1,35.2,34.4,71.1*,0.1,-0.6,31.5
